Values after ≈ are worked out from the molar mass of the structure shown.
Tests used:
[1] = tested on: Candida tropicalis; test: Antimicrobial activity against Candida tropicalis isolate 22 after 48 hrs by microdilution broth method; format: functional; conditions: isolate 22, 48 h
Outline: (§1)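 Yeasts were grown overnight on Sabouraud dextrose agar at 35°C, suspended in water, and adjusted at 530 nm to McFarland 0.5 (approximately 1-5 x 10^6 CFU/ml). They were then diluted 1:100 and 1:20 in RPMI 1640 with 0.165 M MOPS and 2% glucose. Compound in DMSO was tested at ten concentrations, 0.25–256 mg/L, with incubation at 35°C. At 48 h, MIC was read spectrophotometrically as 50% turbidity reduction versus growth control.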

[2] = tested on: Candida parapsilosis; test: Antimicrobial activity against Candida parapsilosis isolate 44 after 48 hrs by microdilution broth method; format: functional; conditions: Lodderomyces parapsilosis, isolate 44, 48 h; outline: as §1
[3] = tested on: Pichia kudriavzevii; test: Antimicrobial activity against Candida krusei isolate 48 after 48 hrs by microdilution broth method; format: functional
[4] = tested on: Nakaseomyces glabratus; test: Antimicrobial activity against Candida glabrata isolate 46 after 48 hrs by microdilution broth method; format: functional; outline: as §1
[5] = tested on: Candida tropicalis; test: Antimicrobial activity against Candida tropicalis isolate 33 after 48 hrs by microdilution broth method; format: functional; conditions: isolate 33, 48 h; outline: as §1
[6] = tested on: Nakaseomyces glabratus; test: Antimicrobial activity against Candida glabrata isolate 49 after 48 hrs by microdilution broth method; format: functional; outline: as §1
[7] = tested on: Nakaseomyces glabratus; test: Antimicrobial activity against Candida glabrata isolate 30 after 48 hrs by microdilution broth method; format: functional; outline: as §1
[8] = tested on: Cryptococcus deneoformans; test: Antimicrobial activity against Cryptococcus neoformans var. neoformans isolate 14 after 48 hrs by microdilution broth method; format: functional; conditions: isolate 14, 48 h; outline: as §1
[9] = tested on: Candida albicans; test: Antimicrobial activity against Candida albicans isolate 31 after 48 hrs by microdilution broth method; format: functional; conditions: isolate 31, 48 h; outline: as §1
[10] = tested on: Escherichia coli; test: Antimicrobial activity against Escherichia coli isolate after 24 hrs by microdilution broth method
[11] = tested on: Candida parapsilosis; test: Antimicrobial activity against Candida parapsilosis isolate 26 after 48 hrs by microdilution broth method; format: functional; conditions: Lodderomyces parapsilosis, isolate 26, 48 h; outline: as §1
[12] = tested on: Candida albicans; test: Antimicrobial activity against Candida albicans isolate 47 after 48 hrs by microdilution broth method; format: functional; conditions: isolate 47, 48 h; outline: as §1
[13] = tested on: Nakaseomyces glabratus; test: Antimicrobial activity against Candida glabrata isolate 32 after 48 hrs by microdilution broth method; format: functional; conditions: isolate 32, 48 h; outline: as §1
[14] = tested on: Candida albicans; test: Antimicrobial activity against Candida albicans isolate 41 after 48 hrs by microdilution broth method; format: functional; conditions: isolate 41, 48 h; outline: as §1
[15] = tested on: Staphylococcus aureus; test: Antimicrobial activity against methicillin-resistant Staphylococcus aureus isolate after 24 hrs by microdilution broth method
[16] = tested on: Pseudomonas aeruginosa; test: Antimicrobial activity against Pseudomonas aeruginosa isolate 2 after 24 hrs by microdilution broth method; conditions: isolate 2, 24 h
[17] = tested on: Candida parapsilosis; test: Antimicrobial activity against Candida parapsilosis ATCC 22019 after 48 hrs by microdilution broth method; format: functional; conditions: Lodderomyces parapsilosis, ATCC 22019, 48 h; outline: as §1
[18] = tested on: Cryptococcus deneoformans; test: Antimicrobial activity against Cryptococcus neoformans var. neoformans isolate 27 after 48 hrs by microdilution broth method; format: functional; conditions: isolate 27, 48 h; outline: as §1
[19] = tested on: Pichia kudriavzevii; test: Antimicrobial activity against Candida krusei isolate 43 after 48 hrs by microdilution broth method; format: functional
[20] = tested on: Cryptococcus deneoformans; test: Antimicrobial activity against Cryptococcus neoformans var. neoformans isolate 25 after 48 hrs by microdilution broth method; format: functional; conditions: isolate 25, 48 h; outline: as §1
[21] = tested on: Candida albicans; test: Antimicrobial activity against Candida albicans isolate 48 after 48 hrs by microdilution broth method; format: functional; conditions: isolate 48, 48 h; outline: as §1
[22] = tested on: Candida parapsilosis; test: Antimicrobial activity against Candida parapsilosis isolate 19 after 48 hrs by microdilution broth method; format: functional; conditions: Lodderomyces parapsilosis, isolate 19, 48 h; outline: as §1
[23] = tested on: Staphylococcus aureus; test: Antimicrobial activity against methicillin-susceptible Staphylococcus aureus isolate after 24 hrs by microdilution broth method
[24] = tested on: Pichia kudriavzevii; test: Antimicrobial activity against Candida krusei isolate 31 after 48 hrs by microdilution broth method; format: functional; conditions: isolate 31, 48 h; outline: as §1
[25] = tested on: Cryptococcus deneoformans; test: Antimicrobial activity against Cryptococcus neoformans var. neoformans isolate 30 after 48 hrs by microdilution broth method; format: functional; conditions: isolate 30, 48 h; outline: as §1
[26] = tested on: Pseudomonas aeruginosa; test: Antimicrobial activity against Pseudomonas aeruginosa isolate 1 after 24 hrs by microdilution broth method; conditions: isolate 1, 24 h
[27] = tested on: Proteus mirabilis; test: Antimicrobial activity against Proteus mirabilis isolate after 24 hrs by microdilution broth method
[28] = tested on: Candida tropicalis; test: Antimicrobial activity against Candida tropicalis isolate 11 after 48 hrs by microdilution broth method; format: functional; conditions: isolate 11, 48 h; outline: as §1
[29] = tested on: Pichia kudriavzevii; test: Antimicrobial activity against Candida krusei ATCC 6258 after 48 hrs by microdilution broth method; format: functional; conditions: ATCC 6258, 48 h

Row | Compound | MIC [1] | MIC [2] | MIC [3] | MIC [4] | MIC [5] | MIC [6] | MIC [7] | MIC [8] | MIC [9] | MIC [10] | MIC [11] | MIC [12] | MIC [13] | MIC [14] | MIC [15] | MIC [16] | MIC [17] | MIC [18] | MIC [19] | MIC [20] | other results
1 | Cc1cc(-c2nn(C)c(C)c2/[N+]([O-])=N/C#N)no1 | > 128 µg/mL | 128 µg/mL (≈ 520 µM) | 128 µg/mL (≈ 520 µM) | 128 µg/mL (≈ 520 µM) | > 128 µg/mL | 128 µg/mL (≈ 520 µM) | 128 µg/mL (≈ 520 µM) | 4 µg/mL (≈ 16.2 µM) | 128 µg/mL (≈ 520 µM) | > 128 µg/mL | 128 µg/mL (≈ 520 µM) | > 128 µg/mL | 64 µg/mL (≈ 260 µM) | 128 µg/mL (≈ 520 µM) | 8 µg/mL (≈ 32.5 µM) | > 128 µg/mL | 128 µg/mL (≈ 520 µM) | 4 µg/mL (≈ 16.2 µM) | 64 µg/mL (≈ 260 µM) | 8 µg/mL (≈ 32.5 µM) | MIC [21]: > 128 µg/mL; MIC [22]: 128 µg/mL (≈ 520 µM); MIC [23]: 16 µg/mL (≈ 65 µM); MIC [24]: 128 µg/mL (≈ 520 µM); MIC [25]: 8 µg/mL (≈ 32.5 µM); MIC [26]: > 128 µg/mL; MIC [27]: > 128 µg/mL; MIC [28]: > 128 µg/mL; MIC [29]: 64 µg/mL (≈ 260 µM)
2 | Cc1c(/[N+]([O-])=N/C#N)c(-c2cccs2)nn1C | 16 µg/mL (≈ 64.7 µM) | 8 µg/mL (≈ 32.4 µM) | 0.5 µg/mL (≈ 2.02 µM) | 0.25 µg/mL (≈ 1.01 µM) | 8 µg/mL (≈ 32.4 µM) | 0.25 µg/mL (≈ 1.01 µM) | 0.25 µg/mL (≈ 1.01 µM) | 2 µg/mL (≈ 8.09 µM) | 1 µg/mL (≈ 4.04 µM) | > 128 µg/mL | 8 µg/mL (≈ 32.4 µM) | 1 µg/mL (≈ 4.04 µM) | 0.25 µg/mL (≈ 1.01 µM) | 0.5 µg/mL (≈ 2.02 µM) | 4 µg/mL (≈ 16.2 µM) | > 128 µg/mL | 16 µg/mL (≈ 64.7 µM) | 2 µg/mL (≈ 8.09 µM) | 1 µg/mL (≈ 4.04 µM) | 2 µg/mL (≈ 8.09 µM) | MIC [21]: 1 µg/mL (≈ 4.04 µM); MIC [22]: 16 µg/mL (≈ 64.7 µM); MIC [23]: 8 µg/mL (≈ 32.4 µM); MIC [24]: 0.5 µg/mL (≈ 2.02 µM); MIC [25]: 2 µg/mL (≈ 8.09 µM); MIC [26]: > 128 µg/mL; MIC [27]: > 128 µg/mL; MIC [28]: 8 µg/mL (≈ 32.4 µM); MIC [29]: 0.5 µg/mL (≈ 2.02 µM)

Reference: ChEMBL document CHEMBL1777788, “Synthesis and in vitro antimicrobial activities of new (cyano-NNO-azoxy)pyrazole derivatives” (2011)
